Paper PMC6161044 (ACS Central Science, 2018)
Several values for one entry are separate records, joined by “and”; a condition that tells them apart may be missing. Identical values can stand only once. Ends that are not written are not given here. Peptide text beside a SMILES is read from it. * marks the point of attachment. αGalNAc = CC(=O)N[C@@H]1[C@@H](O)[C@@H](O)[C@@H](CO)O[C@@H]1*

What was measured:
[1] = target: GalNAc-T4 Lectin Flexible Loop (LFL) deletion/mutant (P463DNNP467 to GGG) (Homo sapiens, UniProt Q8N4A0, DEL463-464/N465G/N466G/P467G); test: Transferase assay and kinetics, LFL mutant; assay type: biochemical; conditions: for UDP-GalNAc Hydrolysis %: LFL deletion/mutant, Sephadex G10 chromatography (Figure S8)
Method in brief: (§1)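 Enzyme construct residues 36–578, wild-type or site-directed mutants. Reaction: 75 mM Na cacodylate pH 6.5, 1 mM 2-mercaptoethanol, 10 mM MnCl2, 0.25 mM UDP-[3H]GalNAc, 0.004–1.4 mM (glyco)peptide and 0.02–0.2 μM enzyme, at 37 °C for 10–180 min (≤30% donor used). EDTA quench, Dowex, then Sephadex G10 to separate transfer from hydrolysis. Rates hydrolysis-corrected, 2–5 repeats; Km, Vmax and Ki from Michaelis–Menten ± substrate-inhibition fits.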

[2] = target: GalNAc-T4 Lectin Mutant (D459H) (Homo sapiens, UniProt Q8N4A0, D459H); test: Transferase assay and kinetics, lectin mutant; assay type: biochemical; conditions: for UDP-GalNAc Hydrolysis %: Sephadex G10 chromatography (Figure S8)
Method in brief: as §1

[3] = target: catalytic domain mutant of GalNAc-T4 (T283S-Q285A) (Homo sapiens, UniProt Q8N4A0, Q285A/T283S); test: Surface plasmon resonance binding to GalNAc-T4 catalytic mutant; conditions: T283S/Q285A catalytic mutant (Figure S11)
GalNAc-T4 wild-type [4] = target: T1, GalNAc-T4 wild-type (Homo sapiens, UniProt Q8N4A0); test: Transferase assay and kinetics, wild-type GalNAc-T4; assay type: biochemical; conditions: for Activity relative to glycopeptides 4 and 5 (fold higher): from Figure 1a
Method in brief: as §1

[5] = target: GalNAc-T4 Catalytic/LFL Mutant (T283S-Q285A-D464A) (Homo sapiens, UniProt Q8N4A0, D464A/Q285A/T283S); test: Transferase assay and kinetics, catalytic/LFL mutant; assay type: biochemical
Method in brief: as §1

[6] = target: GalNAc-T4 Catalytic Mutant (T283S-Q285A) (Homo sapiens, UniProt Q8N4A0, Q285A/T283S); test: Transferase assay and kinetics, catalytic mutant; assay type: biochemical
GalNAc-T4 [7] = target: T2, GalNAc-T4 (Homo sapiens, UniProt Q8N4A0); test: Surface plasmon resonance binding to GalNAc-T4; conditions: wild-type
Method in brief: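 SPR binding of glycopeptide substrate to wild-type enzyme, run with excess UDP and MnCl2 present; Kd obtained by fitting the binding data.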

GalNAc-T4 [8] = target: T2, GalNAc-T4; test: STD-NMR epitope mapping with GalNAc-T4; assay type: binding; conditions: ~877 μM glycopeptide, 13.5 μM GalNAc-T4, 75 μM UDP, 75 μM MnCl2, 298 K
GalNAc-T4 wild-type [9] = target: T1, GalNAc-T4 wild-type; conditions: cited from earlier work
GalNAc-T4 [10] = target: T2, GalNAc-T4; conditions: in presence of GalNAc-T4, UDP, MnCl2; cited from earlier work
GalNAc-T4 [11] = target: T2, GalNAc-T4; conditions: wild-type GalNAc-T4, excess UDP and MnCl2; saturation not achieved; cited from earlier work
[12] = target: GalNAc-T4 catalytic mutant (T283S, Q285A), residues 36-578 (human, UniProt Q8N4A0 36-578, T283S | Q285A); test: SPR
[13] = target: GalNAc-T4 (polypeptide GalNAc-transferase 4), wild type, residues 36-578 (human, UniProt Q8N4A0 36-578); test: SPR

Q: For `CC(=O)N[C@H]1[C@@H](O[C@H](C)[C@H](NC(=O)CNC(=O)[C@H](C)NC(=O)CNC(=O)[C@H](C)NC(=O)CNC(=O)[C@H](C)NC(=O)CNC(=O)[C@@H](NC(=O)[C@H](C)NC(=O)CN)[C@@H](C)O[C@H]2O[C@H](CO)[C@H](O)[C@H](O)[C@H]2NC(C)=O)C(=O)N[C@H](C(=O)N2CCC[C@H]2C(=O)NCC(=O)N2CCC[C@H]2C(=O)NCC(N)=O)[C@@H](C)O)O[C@H](CO)[C@H](O)[C@@H]1O` [compound 6] (H-GAT(αGalNAc)GAGAGAGT(αGalNAc)TPGPG-NH2; N-terminus and C-terminus assumed), which “Apparent Vmax relative to wt GalNAc-T4 (fold higher)” value ([1]; LFL mutant) is on record?
A: Its value is about 2 fold.

Q: And the “Km increase relative to wt GalNAc-T4” value [2]?
A: The value was about 20 fold.

Q: And the “Vmax decrease relative to wt GalNAc-T4” value [2]?
A: Its value is about 5 fold.

Q: What about the “UDP-GalNAc Hydrolysis %” value [2] of the same molecule?
A: The value was about 20%.

Q: What about the “Kd by SPR relative to wt transferase (fold higher)” value [3] of the same molecule?
A: The value was about 6 fold.

Q: What about the “Catalytic efficiency (Vmax/Km) relative to peptide 3 (fold higher)” value (GalNAc-T4 wild-type [4]) of the same molecule?
A: The value was about 1.5 fold.

Q: What about the “Catalytic efficiency (Vmax/Km) relative to peptide 4 (fold higher)” value (GalNAc-T4 wild-type [4]) of the same molecule?
A: The value was about 150 fold.

Q: What about the “Km relative to peptide 3 (fold lower)” value (GalNAc-T4 wild-type [4]) of the same molecule?
A: The value was about 1.3 fold.

Q: And the “Activity relative to glycopeptides 4 and 5 (fold higher)” value (GalNAc-T4 wild-type [4])?
A: The value was about 10 fold.

Q: And the “Km relative to catalytic mutant (fold lower)” value [5]?
A: The value was about 4 fold.

Q: What about the “Catalytic efficiency Vmax/Km as fraction of wt” value [6] of the same molecule?
A: Its value is “about 1/2”.

Q: And the “Initial Vmax relative to wt transferase (fold higher)” value [6]?
A: The value was about 2 fold.

Q: What about the “Km relative to wt (fold higher)” value [6] of the same molecule?
A: The value was ~4 fold and ~3 fold.

Q: And the “Kd (SPR) relative to Km (fold higher)” value (GalNAc-T4 [7])?
A: The value was about 2 fold.

Q: And the “STD-NMR response, H2 proton of the GalNAc at Thr11” value (GalNAc-T4 [8]; catalytic domain bound neighboring GalNAc)?
A: The value was 50%.

Q: What about the “STD-NMR response, H2 proton of the GalNAc at Thr3” value (GalNAc-T4 [8]; remote lectin bound GalNAc) of the same molecule?
A: The value was 90%.

Q: Which “UDP-GalNAc Hydrolysis %” value [1] does the source give for AGAGT*TPGPGAGAT*GA [compound 5] here?
A: Its value is about 50%.

Q: And the “Reduction in catalytic efficiency compared to wt GalNAc-T4” value ([1]; LFL mutant)?
A: The value was about 50%.

Q: What about the “Apparent activity and Vmax as fraction of the values for the catalytic and LFL mutants” value [5] of the same molecule?
A: Its value is 1/4.

Q: What about the “Catalytic activity (Vmax) as fraction of wt GalNAc-T4 activity” value [6] of the same molecule?
A: The value was 1/3.

Q: What about the “Km relative to wt (fold higher)” value [6] of the same molecule?
A: The value was about 2 fold.

Q: With AGAGTTPGPGAGAT*GA [compound 2] as the molecule, how does the “UDP-GalNAc Hydrolysis %” value [1] read?
A: The value was about 90%.

Q: And the “Glycosylation by GalNAc-T4 (in words)” value (GalNAc-T4 wild-type [9])?
A: The value was “imperceptibly glycosylated”.

Q: With GAGAGAGT*TPGPG [compound 4] as the molecule, how does the “UDP-GalNAc Hydrolysis %” value [1] read?
A: Its value is about 50%.

Q: And the “Reduction in catalytic efficiency compared to wt GalNAc-T4” value ([1]; LFL mutant)?
A: Its value is about 50%.

Q: And the “Catalytic efficiency relative to wt transferase (fold higher)” value [2]?
A: The value was about 2 fold.

Q: And the “Vmax relative to wt transferase (fold higher)” value [2]?
A: Its value is about 2 fold.

Q: And the “Apparent activity and Vmax as fraction of the values for the catalytic and LFL mutants” value [5]?
A: The value was 1/4.

Q: And the “Catalytic activity (Vmax) as fraction of wt GalNAc-T4 activity” value [6]?
A: Its value is 1/3.

Q: And the “Km relative to wt (fold higher)” value [6]?
A: The value was about 2 fold.

Q: Which results are given for GAGAGAGTTPGPG [compound 1]?
A: UDP-GalNAc Hydrolysis % [1]: ~90%; Glycosylation by GalNAc-T4 (in words) (GalNAc-T4 wild-type [9]): imperceptibly glycosylated; STD-NMR enhancements (in words) (GalNAc-T4 [10]): No significant STD enhancements

Q: For GAT*GAGAGAGTTPGPG [compound 3], which “Km increase relative to wt GalNAc-T4” value [2] is on record?
A: Its value is about 20 fold.

Q: What about the “UDP-GalNAc Hydrolysis %” value [2] of the same molecule?
A: The value was about 70%.

Q: And the “Catalytic efficiency (Vmax/Km) relative to peptide 4 (fold higher)” value (GalNAc-T4 wild-type [4])?
A: Its value is about 100 fold.

Q: What about the “Km relative to peptide 4 (fold lower)” value (GalNAc-T4 wild-type [4]) of the same molecule?
A: The value was about 12 fold.

Q: What about the “Vmax relative to peptide 4 (fold higher)” value (GalNAc-T4 wild-type [4]) of the same molecule?
A: The value was about 8 fold.

Q: What about the “Activity relative to glycopeptides 4 and 5 (fold higher)” value (GalNAc-T4 wild-type [4]) of the same molecule?
A: Its value is about 10 fold.

Q: What about the “Kd by SPR (in words)” value (GalNAc-T4 [11]) of the same molecule?
A: Its value is “in the mM range”.

Q: What about the “Km relative to wt (fold higher)” value [5] of the same molecule?
A: The value was about 2 fold.

Q: And the “Km relative to wt (fold higher)” value [6]?
A: The value was about 2 fold.

Q: With GATGAGAGAGTTPGPG (not fully specified (residues 3, 11); printed as GAT*GAGAGAGT*TPGPG) [diglycopeptide 6, GAT*GAGAGAGT*TPGPG] as the molecule, how does the “fold change of Kd against the wt transferase” value [12] read?
A: Its value is about 6 fold.

Q: And the Kd [13]?
A: Its Kd is 70 ± 15 µM.
